Calls of active or inactive are those of the source. The rule behind the calls is not given here.
How the values were obtained:
Aorta [1] = experiment: Maximal vasorelaxant activity in Wistar rat endothelium-denuded aortic ring assessed as reduction of KCl-induced contraction at 30 uM relative to control; type: functional
In short: (§1)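 Rat aortic rings were pre-contracted with KCl 30 mM and exposed to cumulative test concentrations. Potency: pIC50, the negative log of the concentration halving KCl-induced tone. Efficacy: Emax, the maximal relaxation at the highest concentration tested. Both given as mean ± SEM.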

Aorta [2] = experiment: Vasorelaxant activity in Wistar rat endothelium-denuded aortic ring assessed as reduction of KCl-induced contraction; type: functional, tissue-based; in short: as §1
Rattus norvegicus [3] = experiment: Cardio-protective anti-ischemic activity in STZ-treated Wistar rat heart assessed as reduction in ischemic area at 18.2 mg/kg, ip for 7 days followed by treatment hearts submitted to 30 mins ischemia measured after 120 mins of reperfusion; type: functional, organism-based; design: dose 18.2 mg/kg
In short: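 STZ-diabetic male Wistar rats (50 mg/kg ip; fasting glycemia 100–150 mg/dl) dosed ip daily for 7 days from day 11, with vehicle normoglycemic rats as reference. Langendorff hearts: 30 min equilibration, 30 min ischemia, 120 min reperfusion. Then 2 mm left-ventricle slices were stained with triphenyltetrazolium chloride, and damaged area was measured by planimetry as % of whole area. Mean ± SEM.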

Rattus norvegicus [4] = experiment: Cardio-protective anti-ischemic activity in STZ-treated Wistar rat heart assessed as recovery of functional parameter at 18.2 mg/kg, ip for 7 days followed by treatment hearts submitted to 30 mins ischemia measured after 120 mins of reperfusion; type: organism-based; design: dose 18.2 mg/kg
In short: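 Male Wistar rats (250–300 g) given streptozotocin 50 mg/kg ip; those with fasting glycemia 100–150 mg/dl at day 4 were used. From day 11, daily ip dosing for 7 days, with vehicle-treated normoglycemic rats as reference. Hearts were taken under heparin and pentobarbital, Langendorff-perfused, equilibrated 30 min, then 30 min ischemia and 120 min reperfusion. Read-out: RPP recovery %, mean ± SEM.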

Rattus norvegicus [5] = experiment: Hypoglycemic activity in STZ-treated Wistar rat diabetic model at 75.8 mg/kg, ip after 10 mins treated with 1 g/kg, ip glucose; type: functional, organism-based; design: dose 75.8 mg/kg
In short: (§2)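 Male Wistar rats (250–300 g) made diabetic with streptozotocin 50 mg/kg ip (fasting glycemia 100–150 mg/dl at day 4), fasted 24 h, then dosed ip. Glucose 1 g/kg ip was given 10 min later. Blood glucose was read by tail puncture with a glucometer at 0, 15, 30, 45, 60, 90 and 120 min, and AUC was calculated. Vehicle normoglycemic rats served as reference.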

Rattus norvegicus [6] = experiment: Hypoglycemic activity in STZ-treated Wistar rat diabetic model at 50 mg/kg, ip after 10 mins treated with 1 g/kg, ip glucose; type: functional, organism-based; design: dose 50 mg/kg; in short: as §2

Q: `CCOc1cc(CC(=O)N[C@@H](CC(C)C)c2ccccc2N2CCCCC2)ccc1C(=O)OCc1cccc(C(C)O[N+](=O)[O-])c1` (stereo partly specified) was tested. Which Emax at 30 µM (Aorta [1]) did it give?
A: The Emax at 30 µM was 26%.

Q: How did the IC50 (Aorta [2]) turn out when `CC(O[N+](=O)[O-])c1ccc(COC(=O)[C@@H](Cc2ccccc2)NC(=O)[C@H]2CC[C@H](C(C)C)CC2)cc1` (stereo partly specified) was run?
A: Its IC50 is 23.4 µM.

Q: And the Emax at 30 µM (Aorta [1])?
A: The Emax at 30 µM was 58%.

Q: What does the source list for `CCOc1cc(CC(=O)N[C@@H](CC(C)C)c2ccccc2N2CCCCC2)ccc1C(=O)OCc1cccc(CO[N+](=O)[O-])c1`?
A: IC50 (Aorta [2]): 13.2 µM; Emax at 30 µM (Aorta [1]): 79%

Q: `CC(C)[C@H]1CC[C@H](C(=O)N[C@H](Cc2ccccc2)C(=O)OCc2cccc(CO[N+](=O)[O-])c2)CC1` was tested. Which Emax at 30 µM (Aorta [1]) did it give?
A: Its Emax at 30 µM is 45%.

Q: Which Activity (Rattus norvegicus [3]) does the source give for `CC(C)[C@H]1CC[C@H](C(=O)N[C@H](Cc2ccccc2)C(=O)OCc2ccc(CO[N+](=O)[O-])cc2)CC1` here?
A: The Activity was “Active”.

Q: What about the Activity (Rattus norvegicus [4]) of the same compound?
A: The Activity was “Active”.

Q: What about the Activity (Rattus norvegicus [5]) of the same compound?
A: The Activity was “Active”.

Q: What about the IC50 (Aorta [2]) of the same compound?
A: Its IC50 is 5.01 µM.

Q: What about the Emax at 30 µM (Aorta [1]) of the same compound?
A: The Emax at 30 µM was 93%.

Q: How did the Activity (Rattus norvegicus [6]) turn out when `CC(C)[C@H]1CC[C@H](C(=O)N[C@H](Cc2ccccc2)C(=O)O)CC1` was run?
A: Its Activity is “Active”.

Q: With `CCOc1cc(CC(=O)N[C@@H](CC(C)C)c2ccccc2N2CCCCC2)ccc1C(=O)OCc1ccc(C(C)O[N+](=O)[O-])cc1` (stereo partly specified) as the compound, how does the IC50 (Aorta [2]) read?
A: The IC50 was 5.01 µM.

Q: And the Emax at 30 µM (Aorta [1])?
A: The Emax at 30 µM was 84%.

Q: Which IC50 (Aorta [2]) does the source give for `CCOc1cc(CC(=O)N[C@@H](CC(C)C)c2ccccc2N2CCCCC2)ccc1C(=O)OCc1ccc(CO[N+](=O)[O-])cc1` here?
A: The IC50 was 8.13 µM.

Q: And the Emax at 30 µM (Aorta [1])?
A: Its Emax at 30 µM is 94%.

Reference: ChEMBL document CHEMBL3397023, “Synthesis and evaluation of multi-functional NO-donor/insulin-secretagogue derivatives for the treatment of type II diabetes and its cardiovascular complications” (Bioorg Med Chem, 2015)
